One test addresses Cannabinoid receptor 2 (Homo sapiens, UniProt P34972). The test is described as follows: Displacement of [3H]CP-55940 from human CB2 receptor expressed in HEK293 cells. It counts as cell-based.
The species named for the next test is Homo sapiens. The test is described as follows: Selectivity for human CB2 receptor over human CB1 receptor. The method, boiled down: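 Ratio Ki(CB1)/Ki(CB2) from radioligand displacement on HEK-cell membranes expressing human CB1 or CB2. Ki derived from IC50 via Cheng-Prusoff. Final DMSO below 0.1%.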
A further test deals with Cannabinoid receptor 1 (Homo sapiens, UniProt P21554). The experiment in a line: biochemical. The test is classed as cell-based, HEK293.
Cannabinoid receptor 1, sequence (P21554 whole entry): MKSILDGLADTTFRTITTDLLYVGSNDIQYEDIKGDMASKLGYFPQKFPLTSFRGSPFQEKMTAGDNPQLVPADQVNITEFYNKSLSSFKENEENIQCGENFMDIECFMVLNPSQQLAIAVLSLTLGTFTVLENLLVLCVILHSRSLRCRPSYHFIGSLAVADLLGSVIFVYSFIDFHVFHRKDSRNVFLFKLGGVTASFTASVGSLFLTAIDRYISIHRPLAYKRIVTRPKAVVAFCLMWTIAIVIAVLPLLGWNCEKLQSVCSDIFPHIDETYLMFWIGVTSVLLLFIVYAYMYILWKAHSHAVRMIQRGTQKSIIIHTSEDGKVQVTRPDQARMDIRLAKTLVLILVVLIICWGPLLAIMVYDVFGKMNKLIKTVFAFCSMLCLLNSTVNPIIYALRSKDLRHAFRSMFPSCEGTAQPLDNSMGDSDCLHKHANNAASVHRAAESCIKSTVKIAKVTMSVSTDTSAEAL
In test [1] the test system is Mus musculus. The test is described as follows: Analgesic activity in mouse assessed as inhibition of formalin-induced nociceptive response at 3 mg/kg, ip in presence of AM630. The test is classed as functional, organism-based. More on the design: dose 3 mg/kg. The method, boiled down:
(§1)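 Mice, 8-10 per group, randomly assigned; 1.25% formalin into dorsal hind paw. Drug given ip in 10% DMSO/0.9% NaCl 15 min before formalin; AM630 3 mg/kg ip given 5 min before compound. Licking, lifting, flinching, shaking and favoring timed in 5-min bins over 60 min; second phase 15-60 min. Two-way ANOVA with Bonferroni.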

Test [2] relates to Mus musculus. The test is described as follows: Analgesic activity in mouse assessed as inhibition of formalin-induced nociceptive response at 3 mg/kg, ip. It counts as functional, organism-based. Further details: dose 3 mg/kg. An outline of the steps:
as §1

Active and inactive are the calls of the source. No cut-off for these calls is given here.

By Ki is commonly meant the dissociation constant of the complex between target and ligand, obtained from inhibition or displacement. Higher therefore signals lower affinity.

Cannabinoid receptor 2, sequence (P34972 whole entry): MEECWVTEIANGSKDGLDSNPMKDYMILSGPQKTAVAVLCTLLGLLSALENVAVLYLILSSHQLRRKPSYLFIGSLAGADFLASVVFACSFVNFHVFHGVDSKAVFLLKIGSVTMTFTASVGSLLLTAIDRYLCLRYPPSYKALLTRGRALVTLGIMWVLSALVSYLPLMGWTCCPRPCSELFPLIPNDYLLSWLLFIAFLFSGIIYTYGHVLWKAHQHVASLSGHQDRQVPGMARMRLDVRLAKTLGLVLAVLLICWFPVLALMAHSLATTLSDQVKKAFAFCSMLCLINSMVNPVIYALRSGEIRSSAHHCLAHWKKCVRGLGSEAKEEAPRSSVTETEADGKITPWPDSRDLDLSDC

Regarding `CCCCCn1cc(C(=O)NC23CC4CC(CC(C4)C2)C3)c(=O)c2c(OC)ccc(OC)c21`, the inhibition constant (Ki) stood at 52.6 nM at Cannabinoid receptor 2 and 2100 nM on Cannabinoid receptor 1. For the same compound, the Ratio Ki in the test filed under Homo sapiens came out at 39.9.

`CCCCCn1cc(C(=O)NC23CC4CC(CC(C4)C2)C3)c(=O)c2cc(Sc3ccccc3)ccc21`: the values for the inhibitory constant (Ki) on Cannabinoid receptor 2 and on Cannabinoid receptor 1 were 3.4 nM and 640 nM, respectively. Further, the Ratio Ki in the test listed under Homo sapiens was 189.

As to `C=CCn1cc(C(=O)NC23CC4CC(CC(C4)C2)C3)c(=O)c2c(OC)ccc(OC)c21`, the inhibition constant Ki at Cannabinoid receptor 2 is 9.2 nM; on Cannabinoid receptor 1 it was > 10000 nM. In addition, the Ratio Ki in the test filed under Homo sapiens is > 1090.

Consider `CCCCCn1cc(C(=O)NC23CC4CC(CC(C4)C2)C3)c(=O)c2ccc(F)cc21`, for which the values for the inhibition constant (Ki) on Cannabinoid receptor 2 and on Cannabinoid receptor 1 were 0.8 nM and 30.5 nM, respectively. Besides, the Ratio Ki in the test filed under Homo sapiens turned out to be 38.1.

For the compound `CCCCCn1cc(C(=O)N[C@H](C)c2ccccc2)c(=O)c2ccc(F)cc21`, the Ki on Cannabinoid receptor 2 came to 10.7 nM; at Cannabinoid receptor 1, 14.3 nM. In the test listed under Homo sapiens, the Ratio Ki is 1.3.

Take `CCCCCn1cc(C(=O)NC23CC4CC(CC(C4)C2)C3)c(=O)c2ccccc21`: the inhibitory constant (Ki) at Cannabinoid receptor 2 came out at 4.7 nM; at Cannabinoid receptor 1 it was 42.1 nM. The Ratio Ki in the test listed under Homo sapiens is 9.

Take `CCCCCn1cc(C(=O)NC23CC4CC(CC(C4)C2)C3)c(=O)c2cc(-c3ccccc3)ccc21`: the Ki at Cannabinoid receptor 2 was 3.8 nM; at Cannabinoid receptor 1 it was > 10000 nM. Also, the Ratio Ki in the test listed under Homo sapiens was > 2670.

`CCCCCn1cc(C(=O)NC23CC4CC(CC(C4)C2)C3)c(=O)c2ccc(S(=O)(=O)c3ccccc3)cc21`: the results for the inhibition constant (Ki) at Cannabinoid receptor 2 and at Cannabinoid receptor 1 were 0.9 nM and 6.1 nM, respectively.

Consider `CCCCCn1cc(C(=O)NC23CC4CC(CC(C4)C2)C3)c(=O)c2cc(C(F)(F)F)ccc21`, for which the inhibitory constant (Ki) worked out at 11.6 nM at Cannabinoid receptor 2 and 2520 nM at Cannabinoid receptor 1. In addition, the Ratio Ki in the test filed under Homo sapiens came out at 217.

As to `CCCCCn1cc(C(=O)N[C@H](C)c2ccccc2)c(=O)c2ccc(N3CCCC3)cc21`, the inhibition constant Ki on Cannabinoid receptor 2 worked out at 17.1 nM; on Cannabinoid receptor 1, 160 nM. The Ratio Ki in the test listed under Homo sapiens came out at 9.4.

In the case of `CCCCCn1cc(C(=O)NC23CC4CC(CC(C4)C2)C3)c(=O)c2cc(Oc3ccc(F)c(Cl)c3)ccc21`, the Ki worked out at 16.1 nM on Cannabinoid receptor 2 and 739 nM at Cannabinoid receptor 1. Besides, in the test filed under Homo sapiens, the Ratio Ki amounted to 46.

`CCCCCn1cc(C(=O)NC23CC4CC(CC(C4)C2)C3)c(=O)c2cc(F)c(-n3cccc3)cc21`: the inhibitory constant (Ki) at Cannabinoid receptor 2 is 3.6 nM; at Cannabinoid receptor 1, 140 nM. In addition, the Ratio Ki in the test listed under Homo sapiens is 38.8.

As for `CCCCCn1cc(C(=O)NC23CC4CC(CC(C4)C2)C3)c(=O)c2cc(C(C)C)ccc21`, the result in the test with Mus musculus [1] was inactive. In addition, the result in the test with Mus musculus [2] was Active.

As for `CCCCCn1cc(C(=O)N[C@H](C)c2ccccc2)c(=O)c2ccc(OCC)cc21`, the Ki at Cannabinoid receptor 2 is 24.2 nM; on Cannabinoid receptor 1, 29.7 nM. In addition, in the test filed under Homo sapiens, the Ratio Ki stood at 1.2.

`CCCCCn1cc(C(=O)NC23CC4CC(CC(C4)C2)C3)c(=O)c2cc(/C=C/c3ccc(OC)cc3)ccc21`: the results for the Ki at Cannabinoid receptor 2 and on Cannabinoid receptor 1 were 55.9 nM and 2630 nM, respectively. Besides, the Ratio Ki in the test filed under Homo sapiens is 47.

With `CCCCCn1cc(C(=O)NC23CC4CC(CC(C4)C2)C3)c(=O)c2ccc(Sc3ccccc3)cc21`, the Ki at Cannabinoid receptor 2 came out at 1.6 nM; at Cannabinoid receptor 1 it was 5.3 nM. In the test listed under Homo sapiens, the Ratio Ki turned out to be 3.3.

For the compound `C=CCCCn1cc(C(=O)NC23CC4CC(CC(C4)C2)C3)c(=O)c2cc(Br)ccc21`, the figures for the inhibition constant Ki on Cannabinoid receptor 2 and at Cannabinoid receptor 1 were 9.4 nM and 696 nM, respectively. Besides, the Ratio Ki in the test listed under Homo sapiens amounted to 74.4.

Take `CCCCCn1cc(C(=O)NC23CC4CC(CC(C4)C2)C3)c(=O)c2cc(Br)ccc21`: the Ki on Cannabinoid receptor 2 worked out at 14.3 nM; at Cannabinoid receptor 1 it was 996 nM. Further, in the test filed under Homo sapiens, the Ratio Ki worked out at 69.4.

As to `CCCCCn1cc(C(=O)NC23CC4CC(CC(C4)C2)C3)c(=O)c2ccc(Cl)c(C)c21`, the Ki on Cannabinoid receptor 2 is 25.5 nM; on Cannabinoid receptor 1, > 10000 nM. In the test listed under Homo sapiens, the Ratio Ki is > 393.

Consider `C=CCCn1cc(C(=O)NC23CC4CC(CC(C4)C2)C3)c(=O)c2cc(Br)ccc21`, for which the Ki at Cannabinoid receptor 2 came out at 23.8 nM; at Cannabinoid receptor 1, 2680 nM. The Ratio Ki in the test filed under Homo sapiens is 113.

As to `CCCCCn1cc(C(=O)NC23CC4CC(CC(C4)C2)C3)c(=O)c2ccc([S+]([O-])c3ccccc3)cc21` (stereo unspecified), the inhibition constant Ki at Cannabinoid receptor 2 amounted to 3.5 nM; on Cannabinoid receptor 1, 28 nM. The Ratio Ki in the test filed under Homo sapiens was determined as 8.

(Values after ChEMBL document CHEMBL1156630, “Investigations on the 4-quinolone-3-carboxylic acid motif. 2. Synthesis and structure-activity relationship of potent and selective cannabinoid-2 receptor agonists endowed with analgesic activity in vivo” (J Med Chem, 2008).)
